Measured values from different studies.
Each line is one published result; the experiments were not run side by side.
RPS6KA1: Ribosomal protein S6 kinase alpha-1 (RPS6KA1, Homo sapiens, UniProt Q15418)
RPS6KA1 C-terminal kinase domain: Ribosomal protein S6 kinase alpha-1, C-terminal kinase domain (RPS6KA1, Homo sapiens, UniProt Q15418)
RPS6KA1 N-terminal kinase domain: Ribosomal protein S6 kinase alpha-1, N-terminal kinase domain (RPS6KA1, Homo sapiens, UniProt Q15418)

Compound | target | read-out | action | method | concentration | measurement | result
CC(C)c1ccc(NC(=O)c2cccs2)c(-c2nc3ccccc3[nH]c2=O)c1 | RPS6KA1 | enzyme activity | inhibitor |  | 1 µM | activity vs control | 96%
CNC(=O)c1ccc(Nc2ncc(C(F)(F)F)c(NCc3nccnc3N(C)S(C)(=O)=O)n2)cc1 | RPS6KA1 C-terminal kinase domain | cell-free assay |  | competition with immobilised ligand | 0.1 µM | remaining binding | 71%
CC(C)(C)c1nc2c(s1)c1nc(N)ncc1c1ccc(NS(=O)(=O)c3c(F)cccc3F)c(F)c12 | RPS6KA1 | enzyme activity | inhibitor | radiometric | 1 µM | remaining activity | 107%
COc1cc2c(N3CCN(C(=O)Nc4ccc(OC(C)C)cc4)CC3)ncnc2cc1OCCCN1CCCCC1 | RPS6KA1 | cell-free assay |  |  | 0.5 µM | remaining signal | 94.8%
C[C@@H]1CCN(c2nccc(-c3cnn4ncccc34)n2)C1 | RPS6KA1 N-terminal kinase domain | binding |  | competition with immobilised ligand | 1 µM | remaining binding | 100%
COc1cc(Nc2cnc(C#N)c(O[C@H](C)CN(C)C)n2)ncc1-c1cnn(C)c1 | RPS6KA1 | enzyme activity | inhibitor | radiometric | 10 µM | remaining activity | 14%
CNCc1ccccc1-c1csc([C@H](C)Nc2nc(C)nc3cc(OC)c(OC)cc23)c1 | RPS6KA1 C-terminal kinase domain | cell-free assay |  | competition with immobilised ligand | 1 µM | remaining binding | 100%
c1cnn2ncc(-c3ccnc(N4CCC45COC5)n3)c2c1 | RPS6KA1 N-terminal kinase domain | binding |  | competition with immobilised ligand | 1 µM | remaining binding | 90%
Oc1cccc(-c2nc(N3CCOCC3)c3oc4ncccc4c3n2)c1 | RPS6KA1 | enzyme activity | inhibitor |  | 10 µM | remaining activity | 101%
Nc1ncnc2occ(-c3ccc(NC(=O)Nc4cc(C(F)(F)F)ccc4F)cc3)c12 | RPS6KA1 N-terminal kinase domain | cell-free assay | inhibitor |  | 20 µM | remaining signal | 2%
CNC(=O)c1cc(Oc2ccc(NC(=O)Nc3ccc(Cl)c(C(F)(F)F)c3)cc2)ccn1 | RPS6KA1 | enzyme activity | inhibitor |  | 0.3 µM | inhibition | 5%
C#Cc1cccc(Nc2ncnc3cc(OCCOC)c(OCCOC)cc23)c1 | RPS6KA1 | cell-free assay |  |  | 0.5 µM | remaining signal | 97.6%
Cc1cc(C)c(-n2ccn3nc(-c4cccnc4)cc23)cc1NC(=O)c1cc(C#N)cc(S(F)(F)(F)(F)F)c1 | RPS6KA1 N-terminal kinase domain | cell-free assay |  | competition with immobilised ligand | 0.1 µM | remaining binding | 97%
COc1cc2ncnc(Nc3ccc(Oc4ccccc4)c(C)c3C)c2cc1OC | RPS6KA1 | enzyme activity | inhibitor |  | 1 µM | inhibition | -2%
C[C@@H]1CCN(C(=O)CC#N)C[C@@H]1N(C)c1ncnc2[nH]ccc12 | RPS6KA1 | cell-free assay | inhibitor |  | 0.5 µM | remaining signal | 90.9%
O=C(Nc1cnn(-c2csc(C(=O)NC3COC3)c2)c1)Nc1ccccc1Cl | RPS6KA1 | enzyme activity | inhibitor |  | 5 µM | remaining activity | 92.4%
CO[C@H]1CC[C@H](CNc2ccc(S(=O)(=O)NC(=O)c3ccc(N4CCN(CC5=C(c6ccc(Cl)cc6)CC(C)(C)CC5)CC4)cc3Oc3cnc4[nH]ccc4c3)cc2[N+](=O)[O-])CC1 | RPS6KA1 C-terminal kinase domain | cell-free assay |  | competition with immobilised ligand | 1 µM | remaining binding | 73%
CCN(CC)CCNC(=O)c1c(C)[nH]c(/C=C2\C(=O)Nc3ccc(F)cc32)c1C | RPS6KA1 | cell-free assay |  |  | 0.5 µM | remaining signal | 28%
CN1CC(Oc2cnc(C#N)cc2-c2ccn3nc(NC(=O)C4CC4)cc3c2)C1 | RPS6KA1 | enzyme activity | inhibitor |  | 1 µM | inhibition | 31%
COc1cc2c(Nc3ccc(Br)cc3F)ncnc2cc1OCC1CCN(C)CC1 | RPS6KA1 | cell-free assay |  |  | 0.5 µM | remaining signal | 102%
O=C(Nc1cnn(-c2csc(C(=O)NC3COC3)c2)c1)Nc1c(F)cccc1Cl | RPS6KA1 | enzyme activity | inhibitor |  | 5 µM | remaining activity | 96.3%

Compound | target | read-out | action | method | concentration | measurement | result
FC(F)c1nc2ccccc2n1-c1nc(N2CCOCC2)nc(N2CCOCC2)n1 | RPS6KA1 | enzyme activity | inhibitor |  | 10 µM | remaining activity | 95%
Nc1nc(NC2CCCCC2)sc1C(=O)c1ccccc1 | RPS6KA1 | enzyme activity | inhibitor |  | 10 µM | remaining activity | 67%
COc1cc(/C=C/C(=O)CC(=O)/C=C/c2ccc(O)c(OC)c2)ccc1O | RPS6KA1 | enzyme activity | inhibitor |  | 1 µM | activity vs control | 53%
Cn1cncc1C1=CN(c2ncnc3[nH]cnc23)CCS1 | RPS6KA1 | enzyme activity | inhibitor | radiometric | 2 µM | inhibition | 82%
CCN(CC)c1ccc(C2=NNC(=O)CC2C)cc1[N+](=O)[O-] (centres unmarked) | RPS6KA1 | enzyme activity | inhibitor |  | 10 µM | remaining activity | 101%
CC1CCCN1c1nccc(-c2cnn3ncccc23)n1 (centres unmarked) | RPS6KA1 C-terminal kinase domain | binding |  | competition with immobilised ligand | 1 µM | remaining binding | 77%
COc1cc(Cl)c(C(=O)N[C@@H](CN[C@H]2CC[C@@H](N)CC2)Cc2ccc(C#N)cc2)cc1-c1ccc(CN[C@H](C)c2ccc(C)cc2)o1 | RPS6KA1 | enzyme activity | inhibitor |  | 1 µM | remaining activity | 85%
COc1cc2ncnc(Nc3ccc(F)c(Cl)c3)c2cc1OCCCN1CCOCC1 | RPS6KA1 | cell-free assay |  |  | 0.5 µM | remaining signal | 97.3%
Nc1nc(Nc2ccccc2)sc1C(=O)c1c(F)cccc1F | RPS6KA1 | enzyme activity | inhibitor |  | 10 µM | remaining activity | 29%
Nc1cnc(N2CCc3cc(S(=O)(=O)Nc4c(F)cc(Cl)cc4F)cc(N4CCCC4=O)c32)nc1 | RPS6KA1 N-terminal kinase domain | cell-free assay |  | competition with immobilised ligand | 1 µM | remaining binding | 93%
CN(C)c1ncc(F)c(-c2cnn3ncccc23)n1 | RPS6KA1 C-terminal kinase domain | binding |  | competition with immobilised ligand | 1 µM | remaining binding | 100%
CC(C)(O)c1cncc(-c2nc3ccc(F)cc3n2C2CC2)c1 | RPS6KA1 C-terminal kinase domain | cell-free assay |  | competition with immobilised ligand | 1 µM | remaining binding | 100%
N[C@@H]1CCN(c2nccc(-c3cnn4ncccc34)n2)C1 | RPS6KA1 C-terminal kinase domain | binding |  | competition with immobilised ligand | 1 µM | remaining binding | 100%
CCCCN(CCCC)C(=O)CN1C[C@H](c2cc(OC)c3c(c2)OCO3)[C@@H](C(=O)O)[C@@H]1CC(C)(C)CCC | RPS6KA1 N-terminal kinase domain | cell-free assay |  | competition with immobilised ligand | 1 µM | remaining binding | 97.7%
Cc1ccc(C(=O)Nc2ccc(CN3CCN(C)CC3)c(C(F)(F)F)c2)cc1C#Cc1cnc2cccnn12 | RPS6KA1 | enzyme activity | inhibitor |  | 23.5 nM | remaining activity | 80%
Cc1cc(NC(=O)c2cccc3cc(-c4cccc5[nH]nc(N)c45)ccc23)ccc1F | RPS6KA1 | enzyme activity | inhibitor |  | 0.1 µM | activity vs control | 115%
CC(=O)c1c(NS(C)(=O)=O)c2cc(-c3ccc(Cl)cc3)c(-c3ccc(Cl)cc3Cl)nc2n(C)c1=O | RPS6KA1 N-terminal kinase domain | cell-free assay |  | competition with immobilised ligand | 1 µM | remaining binding | 93%
CCCOc1ccc(OC)c(F)c1C(=O)c1ccc(C(=O)N[C@@H]2CNC[C@H]2NC(=O)c2ccc3[nH]ncc3c2)cc1 | RPS6KA1 | enzyme activity | inhibitor |  | 10 µM | remaining activity | 29%
CC/C(=N\NC(=O)NCc1cccc(O)c1)c1ccc(O)c(C)c1O | RPS6KA1 | enzyme activity | inhibitor |  | 0.1 µM | inhibition | 72.1%
CCCCNc1ncc2c(-c3ccc(F)cc3)nn(C[C@H]3CC[C@H](N)CC3)c2n1 | RPS6KA1 C-terminal kinase domain | target engagement in cells | inhibitor | chemoproteomics | 20 mM | inhibition | 63.4%
